Assay results taken from ChEMBL document CHEMBL1143004, “Structure-activity relationship among purpurinimides and bacteriopurpurinimides: trifluoromethyl substituent enhanced the photosensitizing efficacy” (J Med Chem, 2007).

Columns and labels:
[1] = Ratio of drug level in tumor to skin of C3H mouse bearing RIF tumors after 24 hrs by IRS; assay type: ADME; details: in vivo
How it was run: (§1)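 In vivo reflectance spectroscopy in female C3H/RIF or BALB/c/colon-26 mice. Baseline spectrum recorded via fiber bundles on tumor plus overlying skin and on normal skin. Drug 2.5–5.0 µmol/kg i.v. by tail vein, then spectra recorded up to 2 days. Post- to pre-injection spectral ratio compared in tumor versus skin. n = 3.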

[2] = Photosensitizing efficacy in C3H mouse bearing RIF tumors measured as tumor free at 0.7 umol/kg and light dose 135 J/cm2 after 90 days; assay type: functional
How it was run: (§2)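 Female C3H mice given s.c. RIF cells (3 × 10⁵) or female BALB/c mice given colon-26 cells (1 × 10⁶), both on right posterior shoulder. Drug in 1% Tween 80/HBSS given i.v. the day before light, hair depilated. At 24 h p.i., restrained unanaesthetized mice (10/group) got a 1 cm² argon-pumped dye laser spot, 135 J/cm² at 75 mW/cm². Tumor volume L·W²/2; cure = no palpable tumor.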

[3] = Ratio of drug level in tumor to skin of Balb/C mouse implanted with colon26 tumor after 24 hrs by IRS; assay type: ADME; details: in vivo; how it was run: as §1
[4] = tested on: RIF; assay: Photosensitizing efficacy in RIF cells after 48 hrs by MTT assay in presence of light; assay type: functional, cell-based
How it was run: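 RIF cells, 5 × 10³/well, seeded in α-MEM with 10% FCS. Next day drug added at 1.25–20 µM (formulated in 1% Tween 80/5% dextrose, diluted in medium), 24 h dark at 37 °C. Medium replaced, then 708 nm (purpurinimides) or 791 nm (bacteriopurpurinimides) at 3.2 mW/cm², 0.5–20 J/cm². After 48 h dark, MTT 4 h, DMSO, A560. Survival relative to dark and light controls; four wells per point, SD from three experiments.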

[5] = tested on: Colon 26; assay: Photosensitizing efficacy in Balb/C mouse implanted with colon26 tumors measured as tumor free at 0.7 umol/kg and light dose 135 J/cm2 after 90 days; assay type: functional; how it was run: as §2
[6] = Photosensitizing efficacy in C3H mouse bearing RIF tumors measured as tumor free at 0.4 umol/kg and light dose 135 J/cm2 after 60 days; assay type: functional; how it was run: as §2

| Structure (SMILES) | Ratio [1] | other results |
| --- | --- | --- |
| CCC1=C(C)c2cc3[nH]c(cc4nc(c5c6[nH]c(cc1n2)c(C)c6C(=O)N(Cc1cc(C(F)(F)F)cc(C(F)(F)F)c1)C5=O)[C@@H](CCC(=O)OC)[C@@H]4C)c(C)c3C(C)OC (stereo partly drawn) | 2.48 | – |
| CCCCOC(C)c1c(C)c2cc3nc(c4c5[nH]c(cc6nc(cc1[nH]2)C(C)=C6CC)c(C)c5C(=O)N(Cc1cc(C(F)(F)F)cc(C(F)(F)F)c1)C4=O)[C@@H](CCC(=O)OC)[C@@H]3C (stereo partly drawn) | 4.76 | Activity [2]: 30%; Ratio [3]: 3.38; Activity [4]: Dose-dependent effect; Activity [5]: 30% |
| CCCCOC(C)c1c(C)c2cc3nc(c4c5[nH]c(cc6nc(cc1[nH]2)[C@@H](C)[C@@H]6CC)c(C)c5C(=O)N(Cc1cc(C(F)(F)F)cc(C(F)(F)F)c1)C4=O)[C@@H](CCC(=O)OC)[C@@H]3C (stereo partly drawn) | 5.3 | – |
| CCCCOC(C)c1c(C)c2cc3nc(c4c5[nH]c(cc6nc(cc1[nH]2)C(C)=C6CC)c(C)c5C(=O)N(Cc1cc(C(F)(F)F)cc(C(F)(F)F)c1)C4=O)[C@@H](CCC(=O)Nc1ccc(CC(CN(CCN(CC(=O)O)CC(=O)O)CC(=O)O)N(CC(=O)O)CC(=O)O)cc1)[C@@H]3C (stereo partly drawn) | 3.68 | Activity [2]: 70%; Ratio [3]: 5.06; Activity [5]: 70% |
| CCCCCCCCCCCCOC(C)c1c(C)c2cc3nc(c4c5[nH]c(cc6nc(cc1[nH]2)[C@@H](C)[C@@H]6CC)c(C)c5C(=O)N(Cc1cc(C(F)(F)F)cc(C(F)(F)F)c1)C4=O)[C@@H](CCC(=O)OC)[C@@H]3C (stereo partly drawn) | 8.89 | Activity [6]: 60% |
| CC[C@@H]1c2cc3[nH]c4c(c5nc(cc6[nH]c(cc(n2)[C@H]1C)c(C(C)OC)c6C)[C@@H](C)[C@@H]5CCC(=O)OC)C(=O)N(Cc1cc(C(F)(F)F)cc(C(F)(F)F)c1)C(=O)c4c3C (stereo partly drawn) | 1.91 | – |
| CCCCCCCOC(C)c1c(C)c2cc3nc(c4c5[nH]c(cc6nc(cc1[nH]2)[C@@H](C)[C@@H]6CC)c(C)c5C(=O)N(Cc1cc(C(F)(F)F)cc(C(F)(F)F)c1)C4=O)[C@@H](CCC(=O)OC)[C@@H]3C (stereo partly drawn) | 6.87 | – |
| CCCCCCCCCCCCOC(C)c1c(C)c2cc3nc(c4c5[nH]c(cc6nc(cc1[nH]2)C(C)=C6CC)c(C)c5C(=O)N(Cc1cc(C(F)(F)F)cc(C(F)(F)F)c1)C4=O)[C@@H](CCC(=O)OC)[C@@H]3C (stereo partly drawn) | 1.82 | Activity [6]: 50% |
| CCCCCCCOC(C)c1c(C)c2cc3nc(c4c5[nH]c(cc6nc(cc1[nH]2)C(C)=C6CC)c(C)c5C(=O)N(Cc1cc(C(F)(F)F)cc(C(F)(F)F)c1)C4=O)[C@@H](CCC(=O)OC)[C@@H]3C (stereo partly drawn) | 1.97 | – |
